Test results published in ChEMBL document CHEMBL4118083, “Synthesis and anti-oxidant activity evaluation of (±)-Anastatins A, B and their analogs” (Eur J Med Chem, 2017).
Calls of active or inactive are those of the source. No cut-off for these calls is given here.

What was measured:
[1] = Antioxidant activity assessed as vitamin-c equivalents of ferric ion reducing activity by measuring Fe2+ levels using Fe3+-TPTZ by FRAP assay; format: functional
How it was run: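 Ferric-TPTZ complex reduced to ferrous form, per earlier-described method. Calibration curve from serial dilution of vitamin C standard (100-600 […] as printed). Compound reducing power expressed as vitamin C equivalents, calculated from three independent experiments.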

PC-12 [2] = experiment: Cytoprotective activity against H2O2-induced apoptosis in rat PC12 cells assessed as early apoptotic cells at 100 uM preincubated for 0.5 hrs followed by H2O2 addition measured after 2 hrs by Annexin V-FITC/propidium iodide staining based flow cytometry (reference value: 3.2%); format: functional
PC-12 [3] = experiment: Cytoprotective activity against H2O2-induced oxidative damage in rat PC12 cells assessed as reduction in morphological changes by measuring membrane blebbing at 10 to 100 uM preincubated for 0.5 hrs followed by H2O2 addition measured after 2 hrs; format: functional, cell-based
How it was run: (§1)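 PC12 cells plated 5×10^5 cells/well and grown 24 h, then given test agent (10 and 100 µM) for 0.5 h before 100 µM H2O2 for 2 h. Controls received medium with 0.1% DMSO. Cell shrinkage and blebbing were inspected by microscopy at 200×.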

PC-12 [4] = experiment: Cytoprotective activity against H2O2-induced apoptosis in rat PC12 cells assessed as late apoptotic cells at 100 uM preincubated for 0.5 hrs followed by H2O2 addition measured after 2 hrs by Annexin V-FITC/propidium iodide staining based flow cytometry (reference value: 57.5%); format: functional
PC-12 [5] = experiment: Cytoprotective activity against H2O2-induced apoptosis in rat PC12 cells assessed as early apoptotic cells at 10 uM preincubated for 0.5 hrs followed by H2O2 addition measured after 2 hrs by Annexin V-FITC/propidium iodide staining based flow cytometry (reference value: 3.2%); format: functional
PC-12 [6] = experiment: Cytoprotective activity against H2O2-induced apoptosis in rat PC12 cells assessed as necrotic cells at 100 uM preincubated for 0.5 hrs followed by H2O2 addition measured after 2 hrs by Annexin V-FITC/propidium iodide staining based flow cytometry (reference value: 2%); format: functional
PC-12 [7] = experiment: Cytoprotective activity against H2O2-induced apoptosis in rat PC12 cells assessed as late apoptotic cells at 10 uM preincubated for 0.5 hrs followed by H2O2 addition measured after 2 hrs by Annexin V-FITC/propidium iodide staining based flow cytometry (reference value: 57.5%); format: functional
PC-12 [8] = experiment: Cytoprotective activity against H2O2-induced apoptosis in rat PC12 cells assessed as live cells at 100 uM preincubated for 0.5 hrs followed by H2O2 addition measured after 2 hrs by Annexin V-FITC/propidium iodide staining based flow cytometry (reference value: 37.3%); format: functional
PC-12 [9] = experiment: Cytoprotective activity against H2O2-induced apoptosis in rat PC12 cells assessed as necrotic cells at 10 uM preincubated for 0.5 hrs followed by H2O2 addition measured after 2 hrs by Annexin V-FITC/propidium iodide staining based flow cytometry (reference value: 2%); format: functional
PC-12 [10] = experiment: Cytoprotective activity against H2O2-induced oxidative damage in rat PC12 cells assessed as reduction in morphological changes by measuring cell shrinkage at 10 to 100 uM preincubated for 0.5 hrs followed by H2O2 addition measured after 2 hrs; format: functional, cell-based; how it was run: as §1
PC-12 [11] = experiment: Cytoprotective activity against H2O2-induced apoptosis in rat PC12 cells assessed as live cells at 10 uM preincubated for 0.5 hrs followed by H2O2 addition measured after 2 hrs by Annexin V-FITC/propidium iodide staining based flow cytometry (reference value: 37.3%); format: functional
PC-12 [12] = experiment: Cytotoxicity against rat PC12 cells assessed as effect on cell viability at 100 uM after 48 hrs by MTT assay; format: cell-based; conditions: pc-12, 48 h
How it was run: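 Rat PC12 cells at 5×10^5 per well, grown 24 h, then exposed 48 h to compound in DMSO. MTT added for 4 h, formazan dissolved in DMSO, absorbance 490 nm. Viability relative to DMSO-treated controls. Triplicate tests.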

PC-12 [13] = experiment: Cytoprotective activity against H2O2-induced oxidative damage in rat PC12 cells assessed as cell viability at 100 uM preincubated for 0.5 hrs followed by H2O2 addition measured after 2 hrs by MTT assay relative to control; format: functional; conditions: read-out: Activity
How it was run: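 PC12 cells in RPMI-1640 with 10% FBS, plated at 5×10^5 per well, 24 h. Compound in DMSO added 0.5 h before 100 µM H2O2, then 2 h injury. MTT for 4 h, formazan dissolved in DMSO, OD 490 nm. Viability normalised to DMSO controls (100%). Mean of three independent experiments.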

PC-12 [14] = experiment: Cytoprotective activity against H2O2-induced apoptosis in rat PC12 cells assessed as apoptotic cells at 100 uM preincubated for 0.5 hrs followed by H2O2 addition measured after 2 hrs by Annexin V-FITC/propidium iodide staining based flow cytometry (reference value: 60.7%); format: functional

Structure (SMILES) | Activity [1] | also measured
O=C1/C(=C/c2ccc(O)cc2)Oc2cc(O)c(-c3ccc(O)c(O)c3)c(O)c21 | 241 mgequiv/mmol | 
O=C1/C(=C/c2ccccc2)Oc2cc(O)c(-c3ccc(O)c(O)c3)c(O)c21 | 237 mgequiv/mmol | 
O=C(O)c1cc(O)c(O)c(O)c1 [GALLIC ACID] | 333 mgequiv/mmol | Activity (PC-12 [2]): 0.7%; Activity (PC-12 [3]): Active; Activity (PC-12 [4]): 2.1%; Activity (PC-12 [5]): 2.5%; Activity (PC-12 [6]): 0.4%; Activity (PC-12 [7]): 10%; Activity (PC-12 [8]): 96.7%; Activity (PC-12 [9]): 1.7%; Activity (PC-12 [10]): Active; Activity (PC-12 [11]): 85.8%
O=C1CC(c2ccc(O)cc2)Oc2cc3oc4cc(O)c(O)cc4c3c(O)c21 (racemic) | 260 mgequiv/mmol | 
O=C1/C(=C/c2ccc(O)cc2)Oc2c1c(O)cc(O)c2-c1ccc(O)c(O)c1 | 263 mgequiv/mmol | 
O=C1c2c(cc3oc4cc(O)c(O)cc4c3c2O)OC1Cc1ccc(O)cc1 (centres undefined) | 253 mgequiv/mmol | 
O=c1cc(-c2ccc(O)cc2)oc2c1c(O)cc1oc3cc(O)c(O)cc3c12 | 137 mgequiv/mmol | 
O=C1/C(=C/c2ccc(O)cc2)Oc2cc3oc4cc(O)c(O)cc4c3c(O)c21 | 264 mgequiv/mmol | 
O=C1c2c(cc3oc4cc(O)c(O)cc4c3c2O)OC1Cc1ccc(O)c(O)c1 (centres undefined) | 396 mgequiv/mmol | Activity (PC-12 [12]): Toxic
O=C1/C(=C/c2ccccc2)Oc2cc3oc4cc(O)c(O)cc4c3c(O)c21 | 134 mgequiv/mmol | 
O=C1/C(=C/c2ccc(O)c(O)c2)Oc2cc3oc4cc(O)c(O)cc4c3c(O)c21 | 277 mgequiv/mmol | 
O=c1cc(-c2ccc(O)cc2)oc2cc(O)c(-c3ccc(O)c(O)c3)c(O)c12 | 276 mgequiv/mmol | 
O=C1/C(=C/c2ccccc2)Oc2c1c(O)cc1oc3cc(O)c(O)cc3c21 | 116 mgequiv/mmol | 
O=C1/C(=C/c2ccc(O)cc2)Oc2c1c(O)cc1oc3cc(O)c(O)cc3c21 | 270 mgequiv/mmol | 
O=c1cc(-c2ccc(O)cc2)oc2c(-c3ccc(O)c(O)c3)c(O)cc(O)c12 | 271 mgequiv/mmol | 
O=c1cc(-c2ccc(O)cc2)oc2cc3oc4cc(O)c(O)cc4c3c(O)c12 | 116 mgequiv/mmol | 
O=C1c2c(O)cc(O)c(-c3ccc(O)c(O)c3)c2OC1Cc1ccc(O)c(O)c1 (centres undefined) | 376 mgequiv/mmol | viability at 100 µM (PC-12 [13]): 100%
O=C1/C(=C/c2ccccc2)Oc2c1c(O)cc(O)c2-c1ccc(O)c(O)c1 | 269 mgequiv/mmol | 
O=C1/C(=C/c2ccc(O)c(O)c2)Oc2c1c(O)cc1oc3cc(O)c(O)cc3c21 | 260 mgequiv/mmol | 
O=C1/C(=C/c2ccc(O)c(O)c2)Oc2c1c(O)cc(O)c2-c1ccc(O)c(O)c1 | 318 mgequiv/mmol | Activity (PC-12 [3]): Active; Activity (PC-12 [5]): 2.4%; Activity (PC-12 [6]): 0.4%; Activity (PC-12 [7]): 3.5%; Activity (PC-12 [14]): 4.1%; Activity (PC-12 [8]): 95.6%; Activity (PC-12 [9]): 0.4%; Activity (PC-12 [10]): Active; Activity (PC-12 [11]): 93.6%
O=C1c2c(O)cc3oc4cc(O)c(O)cc4c3c2OC1Cc1ccc(O)c(O)c1 (centres undefined) | 373 mgequiv/mmol | 
O=C1CC(c2ccc(O)cc2)Oc2c1c(O)cc1oc3cc(O)c(O)cc3c21 (racemic) | 224 mgequiv/mmol | 
O=C1c2c(O)cc3oc4cc(O)c(O)cc4c3c2OC1Cc1ccc(O)cc1 (centres undefined) | 248 mgequiv/mmol | 
O=C1c2c(cc3oc4cc(O)c(O)cc4c3c2O)OC1Cc1ccccc1 (centres undefined) | 227 mgequiv/mmol | 
O=C1c2c(O)cc3oc4cc(O)c(O)cc4c3c2OC1Cc1ccccc1 (centres undefined) | 262 mgequiv/mmol | 
O=C1c2c(cc(O)c(-c3ccc(O)c(O)c3)c2O)OC1Cc1ccc(O)c(O)c1 (centres undefined) | 394 mgequiv/mmol | 
O=C1/C(=C/c2ccc(O)c(O)c2)Oc2cc(O)c(-c3ccc(O)c(O)c3)c(O)c21 | 372 mgequiv/mmol | viability at 100 µM (PC-12 [13]): 100%
